Bioassay records from PubChem.
STEP inh: STEP (human) phosphatase inhibition | P54829 | recombinant STEP, OMFP fluorogenic substrate, fluorescence | inhibition, % at 20 µM | actives 0.25% (n = 360,000) | AID 588621;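 active = inhibition at 20 µM, scaled per plate between control wells, above about 37%, limit read from the data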
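Material: STEP (striatal-enriched tyrosine phosphatase) enzyme, cell-free; Compound dosing: 20 µM single dose in 1% DMSO; Technique: fluorescence read at 480 nm ex / 540 nm em; Times: reaction 20 min, ambient temperature; Medium: 50 mM Bis-Tris pH 6.0 with 2.5 mM DTT and 0.005% Tween 20; Also added: OMFP at 25 µM.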
LMPTP inh: LMPTP (human) inhibition. recombinant LMPTP-A, OMFP fluorogenic substrate, fluorescence intensity. actives 0.22% (n = 360,000). P24666. inhibition, % at 20 µM. AID 651560;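 active = compounds that cut the enzyme signal by at least half of the control window in the single-dose screen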
Target sequence (P24666 whole entry, looked up): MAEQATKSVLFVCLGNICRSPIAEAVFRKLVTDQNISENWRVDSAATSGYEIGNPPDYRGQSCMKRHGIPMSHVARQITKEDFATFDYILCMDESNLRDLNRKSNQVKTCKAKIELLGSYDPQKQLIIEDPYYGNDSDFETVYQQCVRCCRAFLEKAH
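Test system: LMPTP-A, protein tyrosine phosphatase of low molecular weight; Input: 0.625 nM enzyme; Incubation: 50 min dark incubation at room temperature; Signal: endpoint fluorescence intensity from OMFP dephosphorylation; Read-out basis: % inhibition versus control wells.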
SUMO1 PPI mod: SUMO1-SIM interaction modulation. P63165. SUMO1 binding to a labelled peptide, TR-FRET, 1 h. inhibition, % at 20 µM. actives 0.33% (n = 360,000). AID 602429; in the data active = inhibition above about 37%
Target sequence (P63165 whole entry, looked up): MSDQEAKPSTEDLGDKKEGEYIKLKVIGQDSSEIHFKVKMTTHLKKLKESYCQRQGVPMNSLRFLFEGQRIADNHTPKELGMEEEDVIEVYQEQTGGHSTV
Scp1 inh: Scp-1 (human) phosphatase inhibition; Recombinant Scp1, phosphopeptide, malachite green phosphate absorbance; AID 493091; actives 0.88% (n = 340,000); inhibition, % at 20 µM;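 active = inhibition above about 50% at 20 µM, limit read from the data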
Target sequence (Q9GZU7 76-261 limits assumed): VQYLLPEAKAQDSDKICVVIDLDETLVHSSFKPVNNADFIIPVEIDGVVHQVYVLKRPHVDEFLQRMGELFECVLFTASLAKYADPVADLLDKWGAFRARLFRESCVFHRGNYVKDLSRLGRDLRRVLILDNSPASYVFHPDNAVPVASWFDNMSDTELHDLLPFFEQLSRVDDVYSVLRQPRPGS
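assay system = SCP-1 phosphatase catalytic domain, residues 76-261 | buffer or medium = 50 mM Tris acetate pH 5.5, 0.005% Tween-20, 10 mM MgCl2 | incubation = enzyme reaction 45 min at room temperature, colour 5 min, stabilisation 30 min | signal = Phosphate-binding colour reagent, absorbance read at 630 nm | measure = % inhibition at 20 µM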
DNMT1 block: blocks human DNA methyltransferase DNMT1; actives 0.83% (n = 360,000); P26358; DNMT1 molecular beacon, Hinp1I cleavage, fluorescence; AID 588458; inhibition (reported as % activation of signal), % at 10 µM; in the data active = inhibition above about 50%
Numbers stand for hits; . = inactive; / = not tested or not shown; + = active, no number; ! = repeats disagree. The list is not random: actives were taken first. Their share in the collection is about 1.7%.

SMILES	STEP inh	LMPTP inh	SUMO1 PPI mod	Scp1 inh	DNMT1 block
CCN1CCN(C2=CC3=CC(=C(C#N)C#N)CCC3CC2)CC1 (centres undefined)	.	.	.	.	+
Nc1ccc2nc(CCCCCCCCc3nc4ccc(N)cc4[nH]3)[nH]c2c1	.	65	.	.	.
CN1CCc2nc3sc(C(=O)C45CC6CC(CC(C6)C4)C5)c(N)c3cc2C1	.	.	.	.	78
N#CCNC(=O)c1nn2c(C(F)(F)F)cc(-c3ccccc3)nc2c1Br	.	.	.	.	.
CCc1nc2ccc(C(=O)N(C)Cc3ccco3)cn2c1N(C)Cc1ccc(OC)cc1	.	.	.	/	.
CCn1c2ccccc2nc2cc3c(cc21)c(Cl)c(=O)c1ccccc13	.	.	.	/	61.3
O=C(Cc1cccs1)Nc1ccc(-c2nnn(CC(=O)N3CCOCC3)n2)cc1	/	/	/	79	/
O=C1/C(=C\c2ccco2)CCC/C1=C\c1ccco1	.	.	.	.	73
CCc1nnc(NC(=O)CSc2nnc(-c3cccnc3)n2C)s1	.	.	.	.	.
Nc1ccc(O)c2c1C(=O)c1ccccc1C2=O	37	73	.	80	89
N#CC(C(=O)Nc1cccc(Cl)c1)=C1Nc2ccccc2N1	.	.	62	.	.
O=C(Cc1ccccc1)NN1CCCCC1	.	.	.	.	.
O=C(N/N=C/c1cc(Br)cc(Cl)c1O)c1ccc2c(c1)OCO2	99	74	.	91	.
CCn1c2ccccc2c2cc(NC(=O)c3ccc(=O)oc3)ccc21	.	.	.	.	.
CC(C)NC(=O)c1ccc(N(Cc2ccccc2)S(C)(=O)=O)cc1	.	.	.	.	.
COc1cc(C2c3cc4c(cc3OC(NCCc3ccccc3)C2C)OCO4)cc(OC)c1OC (centres undefined)	.	.	.	.	.
O=C(COc1ccc2c(-c3ccccc3)cc(=O)oc2c1)Nc1ccc(CCO)cc1	.	66	.	.	.
CC(C)N1C(=O)S/C(=C\c2ccc(-c3ccc(Cl)c(C(=O)O)c3)o2)C1=O	.	.	.	67.6	.
C=C(C)C(=O)Nc1cccc(C2=NOC3(C2)C[C@H](C(N)=O)N(C(=O)CC#N)C3)c1 (some centres undefined)	/	/	/	57	/
COc1cc2c3c(cccc3c1)C(=O)N(CCN1CCCC1)C2=O	.	.	.	/	73.4
COc1ccc(NS(=O)(=O)c2cccc(C(=O)N/N=C/c3ccc(O)cc3)c2)cc1	.	.	62	.	.
O=C(COC(=O)/C=C/c1ccccc1[N+](=O)[O-])NC1CCS(=O)(=O)C1 (centres undefined)	.	.	.	.	.
COc1ccc(CCN2CC(C(=O)NCc3ccccc3)CCC2=O)cc1 (centres undefined)	.	.	.	.	.
COc1ccc(NC(=O)c2cc(-c3ccco3)nc3ccccc23)cc1	.	.	.	.	.
O=C(N/N=C/c1ccc(O)cc1O)c1ccc(CN2C(=O)c3cccc4cccc2c34)cc1	.	.	.	.	.
SMILES	STEP inh	LMPTP inh	SUMO1 PPI mod	Scp1 inh	DNMT1 block
CCOC(=O)C1(CCCc2ccccc2)CCN(C(=O)c2cc(C)nn2CC)CC1	.	.	43	.	.
NC1=C(Br)C(=O)c2ncccc2C1=O	.	.	.	.	63
Cc1cccc(C)c1NC(=O)CSCC(=O)c1ccc(O)c(O)c1	.	48	.	.	.
COc1ccc(C(=O)CC2(C(=O)O)CCCCC2)cc1	.	.	.	.	.
COc1ccc2oc(=O)cc(-c3cc4cccc(OC)c4o3)c2c1	.	.	.	.	.
Cc1ccc2c(c1C)NC(C(=O)O)C1CC=CC21 (centres undefined)	.	63	86	80	103
C=CCn1c2ccccc2c(=O)c2cc(C#Cc3cc(OC)cc(OC)c3)ccc21	.	.	.	52	.
N=C1/C(=C\c2ccc(SCc3ccccc3)o2)C(=O)N=C2SC(CC(=O)N3CCOCC3)=NN12	.	.	.	.	.
CCCCCn1c(N)c(-c2nc3ccccc3s2)c2c([N+](=O)[O-])nn(C)c(=O)c21	.	.	.	.	.
Cc1ccc(S(=O)(=O)N(C(=O)c2ccncc2)c2ccc(OC(=O)c3ccncc3)c3ccccc23)c(C)c1	.	.	.	60.0	.
N#Cc1ccccc1OCC(=O)OCC(=O)N1CCCC1	.	.	.	.	.
O=C(COC(=O)/C=C/c1cccc(C(F)(F)F)c1)NC(=O)NCc1ccccc1	.	.	.	.	.
C=CCNC(=O)c1cc2cc(Cl)ccc2nc1N	/	.	.	/	/
O=C(NNS(=O)(=O)c1ccc(F)cc1F)c1csc(-c2cccnc2)n1	.	.	.	.	.
Cc1cc(N(C)Cc2ccccc2)nc2cc(O)ccc12	.	.	.	.	.
COCCn1c(SCC(=O)Nc2ccc3[nH]c(=O)[nH]c3c2)nc2ccccc21	.	.	.	.	.
CCCc1nnc(NC(=O)CCC(=O)N2CCC(C)CC2)s1	.	.	.	.	.
O=C1c2ccccc2C(=O)c2c(O)c(O)cc(O)c21	.	66	.	76	79
O=C(NCc1ccco1)c1cc2c(s1)CSC2	/	/	/	99	/
CC(C)CCn1c(N)c(S(=O)(=O)c2cccs2)c2nc3ccccc3nc21	.	.	.	.	.
Cc1cc(N2CCC(C)CC2)nc2cccc(O)c12	.	61.7	.	.	.
CN(C)S(=O)(=O)c1cccc(NC(=S)N/N=C/c2ccc(O)c(O)c2O)c1	.	61	.	.	.
O=C(CN1CCN(CC(=O)Nc2ccccc2Cl)CC1)NCC1(N2CCOCC2)CCCCC1	.	.	.	.	.
CSc1nc(SCC(=O)O)c2sc3nc(-c4ccccc4)c4c(c3c2n1)CCC4	97	95	101	60	97
Cn1c2ccccc2c(=O)c2ccc(C#Cc3ccccn3)cc21	/	/	/	.	/
SMILES	STEP inh	LMPTP inh	SUMO1 PPI mod	Scp1 inh	DNMT1 block
COC(=O)c1ccc2c(c1)C(C)(C)C(/C=C/c1ccc(OC)c(OC)c1OC)=[N+]2C	.	.	.	96.1	.
COc1cc(C(=O)OCCc2cc3ccccc3c(=O)o2)cc(OC)c1OC	.	.	.	.	.
Cc1cccc(OCC(=O)NNC(=O)CSc2ncc(C#N)c(N)n2)c1	.	.	.	.	.
N#CC(C#N)=C1C=C2C=C(N3CCCCCC3)CCC2CC1 (centres undefined)	.	.	.	.	+
O=C1C=C(NCCc2cc(Br)c(O)c(Br)c2)C(=O)c2ncccc21	46	.	41	.	92
CC(O)(c1ccncc1)c1nc(-c2cccc(C(F)(F)F)c2)cs1 (centres undefined)	.	.	.	/	.
